Experimental data from ChEMBL document CHEMBL1122171, “Hypobetalipoproteinemic agents. 3. Variation of the polycyclic portion of 4-(1-adamantyloxy)aniline” (1982).

Tests used:
Type in all cases: functional
[1] = tested on: Rattus norvegicus; test: Hypobetalipoproteinemic activity was determined in diet-induced hypercholesterolemic rats at a dose of 0.19 (mmol/kg)/day (heparin precipitating lipoproteins level was determined)
Procedure, shortened: (§1)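 Cholesterol-cholic acid fed rats given each compound at 50 (mg/kg)/day in 0.25% aqueous methylcellulose vehicle. Serum total cholesterol, heparin precipitating lipoproteins (HPL) and HPL/cholesterol ratio measured. Values expressed as T/C, the treated-group mean divided by the control mean. Significance vs control set at p < 0.05. Food intake and weight gain monitored. Active compounds retested for confirmation.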

[2] = tested on: Rattus norvegicus; test: Hypobetalipoproteinemic activity was determined in diet-induced hypercholesterolemic rats at a dose of 0.19 (mmol/kg)/day (total cholesterol level was determined); procedure, shortened: as §1
[3] = Ratio of heparin precipitating lipoproteins level to cholesterol level was determined; procedure, shortened: as §1
[4] = tested on: Rattus norvegicus; test: Hypobetalipoproteinemic activity was determined in diet-induced hypercholesterolemic rats at a dose of 0.17 (mmol/kg)/day (heparin precipitating lipoproteins level was determined); procedure, shortened: as §1
[5] = tested on: Rattus norvegicus; test: Hypobetalipoproteinemic activity was determined in diet-induced hypercholesterolemic rats at a dose of 0.17 (mmol/kg)/day (total cholesterol level was determined); procedure, shortened: as §1
[6] = tested on: Rattus norvegicus; test: Hypobetalipoproteinemic activity was determined in diet-induced hypercholesterolemic rats at a dose of 0.18 (mmol/kg)/day (total cholesterol level was determined); procedure, shortened: as §1
[7] = tested on: Rattus norvegicus; test: Hypobetalipoproteinemic activity was determined in diet-induced hypercholesterolemic rats at a dose of 0.18 (mmol/kg)/day (heparin precipitating lipoproteins level was determined); procedure, shortened: as §1
[8] = tested on: Rattus norvegicus; test: Hypobetalipoproteinemic activity was determined in diet-induced hypercholesterolemic rats at a dose of 0.22 (mmol/kg)/day (heparin precipitating lipoproteins level was determined); procedure, shortened: as §1
[9] = tested on: Rattus norvegicus; test: Hypobetalipoproteinemic activity was determined in diet-induced hypercholesterolemic rats at a dose of 0.22 (mmol/kg)/day (total cholesterol level was determined); procedure, shortened: as §1

SMILES	Ratio [3]	T/C [4]	T/C [5]	further results
CCCCCC(C)(C)Oc1ccc(N)cc1.Cl	0.94	–	–	T/C [1]: 0.96; T/C [2]: 1.02
Nc1ccc(OC23CC4C5CC6CC4C(C2)C(C6)C5C3)cc1	0.62	0.19	0.31	–
Cl.Nc1ccc(OC23CCCCC2CCCC3)cc1 (stereo in doubt; 14)	–	–	–	T/C [6]: 0.92; T/C [7]: 0.89
Nc1ccc(OC23CCCCC2CCCC3)cc1 (stereo in doubt; 14)	0.97	–	–	–
CCCCCCCC(C)(C)Oc1ccc(N)cc1.Cl	0.86	0.84	0.98	–
CCCC(C)(C)Oc1ccc(N)cc1.Cl	0.92	–	–	T/C [8]: 0.78; T/C [9]: 0.84
Nc1ccc(OC23CC4CC5C6CC(CC52)CC3C6C4)cc1	0.66	0.35	0.53	–
Cl.Nc1ccc(OC23CCCCC2CCCC3)cc1 (stereo in doubt; 17)	–	–	–	T/C [6]: 1.38; T/C [7]: 1.24
Nc1ccc(OC23CCCCC2CCCC3)cc1 (stereo in doubt; 17)	0.9	–	–	–
